Sampled rows, rich in hits. Any-hit rate of the full collection: about 3%.
SENP6 block = inhibitors of human SENP6 protease; Q9GZR1; hit rate 1.8% among 330,000; inhibition, % at 10 µM; Recombinant SENP6 catalytic domain, aminoluciferin luminescence;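 active means inhibition above about 50% at the single tested dose, limit read from the data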;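 further: plate controls were DMSO wells with enzyme for no effect and DMSO wells lacking enzyme for full effect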
SENP7 block = inhibitors of human SENP7 protease; recombinant SENP7, Z-RLRGG-aminoluciferin luminescence, 40 min; inhibition, % at 5 µM; hit rate 1.5% among 330,000; AID 434973;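 active means inhibition above about 50% at the single test dose, limit read from the data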;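 further: plate controls were DMSO with enzyme for no effect and no enzyme buffer wells for full effect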
Target sequence (Q9BQF6 706-1050 limits assumed): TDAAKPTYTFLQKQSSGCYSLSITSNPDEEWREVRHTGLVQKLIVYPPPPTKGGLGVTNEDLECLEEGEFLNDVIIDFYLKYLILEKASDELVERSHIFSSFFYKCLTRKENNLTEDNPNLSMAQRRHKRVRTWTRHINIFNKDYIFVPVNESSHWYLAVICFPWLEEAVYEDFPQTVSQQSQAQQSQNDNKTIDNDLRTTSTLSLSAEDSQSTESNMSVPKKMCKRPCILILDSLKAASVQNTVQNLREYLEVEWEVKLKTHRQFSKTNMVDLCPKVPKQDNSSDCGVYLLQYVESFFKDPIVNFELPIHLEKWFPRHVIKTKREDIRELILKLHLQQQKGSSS
Apaf1 inhib = human Apaf-1 inhibition. hit rate 0.71% among 330,000. O14727. inhibition, % at 20 µM. reconstituted apoptosome caspase-3 activity, DEVD-Rh110 fluorescence; active means inhibition of at least 40% at 20 µM;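 further: plate controls were DMSO wells for no effect and DEVD-CHO caspase inhibitor wells for full effect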
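detection = Rh110 fluorescence intensity | test system = biochemical Apaf-1 apoptosome reconstitution | also added = cytochrome c and DEVD-Rh110 substrate | schedule = 30 min plus 50 min, RT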
SENP8 block-1 = SENP8 (human) protease inhibition; Q96LD8; recombinant SENP8, Nedd8 substrate fluorescence; inhibition, % at 20 µM; hit rate 0.64% among 360,000; AID 602440; in the data active means inhibition mostly above about 40%, no sharp cut-off; inactive means mostly below about 27%
Target sequence (Q96LD8 whole entry, looked up): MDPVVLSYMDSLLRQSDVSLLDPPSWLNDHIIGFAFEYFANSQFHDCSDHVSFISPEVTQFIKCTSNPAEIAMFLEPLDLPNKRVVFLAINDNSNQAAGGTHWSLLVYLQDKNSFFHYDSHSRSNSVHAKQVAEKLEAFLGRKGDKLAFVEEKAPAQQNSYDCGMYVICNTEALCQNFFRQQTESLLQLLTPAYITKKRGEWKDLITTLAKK
UBC13 inh = inhibitors of human UBC13 polyubiquitin chain formation; AID 485273; inhibition, % at 20 µM; TR-FRET; hit rate 0.47% among 330,000; in the data active means inhibition above about 45%, passing the limit was not always enough
SENP8 block-2 = SENP8 protease inhibition; Q96LD8; purified SENP8, Z-RLRGG-aminoluciferin cleavage, luminescence; inhibition, % at 10 µM; hit rate 1.2% among 330,000; in the data active means inhibition above about 50%
SENP8 confirm = confirmation of human SENP8 protease inhibitors | shares compounds with SENP7 block | Recombinant SENP8, Z-RLRGG-aminoluciferin luminescence, 60 min | inhibition, % at 12.5 µM | hit rate 40% among 6,200 | AID 488912;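 active means mean inhibition across replicates above about 50%, limit read from the data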
SENP6 conf = confirmation of human SENP6 protease inhibitors; shares compounds with SENP7 block; hit rate 58% among 6,200; recombinant SENP6, Z-RLRGG-aminoluciferin luminescence; inhibition, % at 12.5 µM
SENP7 conf = human SENP7 inhibition, confirmed; shares compounds with SENP7 block; recombinant SENP7, Z-RLRGG-aminoluciferin luminescence, 40 min; inhibition, % at 12.5 µM; hit rate 69% among 6,200
Casp3 select = selectivity test for SENP inhibitors: human caspase-3 inhibition | inhibition, % at 12.5 µM | purified caspase-3, Z-DEVD-aminoluciferin luminescence, 60 min | hit rate 60% among 6,200 | shares compounds with SENP7 block;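 active means mean inhibition above about 50%, limit read from the data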;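 further: plate controls were enzyme with DMSO for no effect and wells without caspase-3 for full effect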
SENP luc ctr = interferes with luciferase luminescence in SENP counter-screen; shares compounds with SENP7 block; Pre-incubated SENP8/Z-RLRGG-aminoluciferin, luciferase luminescence interference; inhibition, % at 12.5 µM; hit rate 39% among 6,200; AID 488919;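 active means mean inhibition above about 50% when retested at one dose, limit read from the data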;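 further: plate controls were DMSO wells with completed reaction for no effect and substrate without enzyme for full effect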
An asterisk follows results filed as active; nt = no result given.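 How the source made its calls, unless noted: active means mean inhibition above about 50% in the one-dose retest (limit read from the data); inactive means the rest.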

SMILES	SENP6 block	SENP7 block	Apaf1 inhib	SENP8 block-1	UBC13 inh	SENP8 block-2	SENP8 confirm	SENP6 conf	SENP7 conf	Casp3 select	SENP luc ctr
O=C(N/N=C/c1c[nH]c2ccccc12)c1cc(Br)ccc1O	-24	-3	14	-216	-2	1	nt	nt	nt	nt	nt
C/C(=C\C(=S)Nc1ccccc1)Nc1ccccc1	-9	2	-2	-21	-9	-7	nt	nt	nt	nt	nt
Cc1ccccc1-c1noc(-c2ccccc2F)n1	84*	96*	1	19	-2	90*	78*	78*	94*	81*	61*
O=c1cc(-c2ccccc2)oc2ccc(O)cc12	66*	56*	11	-30	8	37	54*	51*	82*	66*	71*
O=C(Nc1cccc(NC(=O)c2ccco2)c1)c1ccc2c(c1)OCCO2	-11	14	0	2	5	-6	nt	nt	nt	nt	nt
COc1cccc2sc(Nc3nc(-c4ccccn4)cs3)nc12	65*	45	29	-84	-1	42	-7	56*	85*	28	12
CC(=O)C1(O)CCC2C3CC(C)C4=CC(=O)C=CC4(C)C3(F)C(O)CC21C (centres undefined)	nt	nt	nt	3	nt	nt	nt	nt	nt	nt	nt
CC(=O)Nc1ccc(NC(=S)NC(=O)c2oc3ccccc3c2C)cc1	13	4	0	16	-6	8	nt	nt	nt	nt	nt
CCOc1ccc(-c2noc(CCCC(=O)NC3CCCC3)n2)cc1OC	-9	4	2	13	6	0	nt	nt	nt	nt	nt
O=C(N/N=C/c1c[nH]c2ccccc12)c1ccc2c(c1)OCCO2	54*	48	17	-116	2	31	45	43	77*	55*	60*
O=c1oc(-c2cccs2)nc2sc3c(c12)CCCC3	75*	89*	-20	-37	2	74*	47	49	46	70*	20
O=C(Nc1ccc(Cl)cc1)c1ccc2c(c1)OCO2	73*	76*	-1	22	5	37	37	54*	88*	74*	18
COc1cc(NC(=O)c2csc3c2CCCC3)ncn1	61*	-1	-6	12	10	47	11	5	12	10	6
CC[N+](C)(CC)CC(=O)OCC1C(C)C=C(C)CC1C (centres undefined)	-6	-4	-11	9	1	4	nt	nt	nt	nt	nt
COc1ccc([C@H]2CC(=O)C=C(c3ccc(F)cc3OCc3ccccc3)C2)cc1OC	-8	-8	13	11	14	0	nt	nt	nt	nt	nt
COc1ccc(Cl)cc1S(=O)(=O)NCCCn1ccnc1	53*	0	-3	17	3	-4	2	-3	-2	-3	-4
COc1ccc(-c2cc(C(=O)Nc3ccccc3)on2)cc1	61*	86*	-18	-2	-6	42	11	19	4	9	5
O=[N+]([O-])c1ccc(N/N=C/c2cccc(O)c2O)cc1	78*	39	14	-57	-86	59*	39	46	84*	37	68*
Cc1oc(-c2cccc(Cl)c2)nc1CS(=O)(=O)CC(=O)NCCN1CCCC1	-6	9	10	26	6	-11	nt	nt	nt	nt	nt
O=C(Nc1ccc(N2C(=O)C3CCCCC3C2=O)cc1Cl)c1cccs1 (centres undefined)	5	-6	10	4	-7	-13	nt	nt	nt	nt	nt
Cc1nc2ccc(S(=O)(=O)N(C)CC(=O)NCc3ccc(N(C)C)cc3)cc2s1	7	-4	-1	6	-2	3	nt	nt	nt	nt	nt
O=C(/C=C/c1ccccc1)Nc1cccnc1	66*	76*	0	7	0	51*	-19	57*	90*	84*	72*
CNc1nc(-c2ccc(Cl)cc2)cs1	62*	20	14	10	2	30	54*	58*	82*	51*	26
COc1ccc2c(c1)C(=O)c1ccccc1CO2	56*	-5	-3	-11	9	23	70*	74*	91*	67*	67*
O=C(O)c1c(NC(=O)c2cccc3ccccc23)sc2c1CCC2	35	0	8	10	-1	18	nt	nt	nt	nt	nt
SMILES	SENP6 block	SENP7 block	Apaf1 inhib	SENP8 block-1	UBC13 inh	SENP8 block-2	SENP8 confirm	SENP6 conf	SENP7 conf	Casp3 select	SENP luc ctr
CC(C)Cn1c(N)c(C(=O)NCCN2CCOCC2)c2nc3ccccc3nc21	20	4	-4	-283	7	12	nt	nt	nt	nt	nt
Cc1cc(C)cc(NC(=O)Nc2ccc(N3CCCCC3)cc2)c1	81*	82*	1	24	-3	80*	16	20	42	33	20
CN=c1scc(-c2ccco2)n1/N=C/c1ccc(O)c(O)c1	68*	8	12	-16	-11	56*	59*	63*	86*	45	62*
COc1ccc(C(=O)Nc2cccc(OC)c2)cc1	86*	92*	-13	5	-5	79*	2	92*	101*	96*	91*
O=c1c2cc(F)ccc2sn1-c1ccccc1	84*	22	5	5	-7	75*	83*	84*	96*	88*	77*
Cc1ccc(-c2cnc3ccccc3n2)cc1C	94*	98*	7	-49	12	95*	97*	100*	103*	96*	48
Cc1cc(C)cc(Cn2cc(CN3CC(N4CCN(C)CC4)CS3(=O)=O)nn2)c1 (centres undefined)	nt	nt	nt	12	nt	nt	nt	nt	nt	nt	nt
Cc1ccc(N=Nc2c(N)nn(-c3ccccc3)c2N)cc1	23	11	8	24	-17	-8	nt	nt	nt	nt	nt
Cc1ccc(-c2ccc(/C=C3\C(=O)ON=C3c3ccccc3)o2)c([N+](=O)[O-])c1	10	-1	-17	20	-23	11	nt	nt	nt	nt	nt
O=[N+]([O-])c1ccc(S(=O)(=O)NN=Cc2ccc(Cl)c(Cl)c2)cc1	nt	nt	nt	4	nt	nt	nt	nt	nt	nt	nt
CCCCCCSc1ccc(-c2nc3cnccn3c2NC2CCCCC2)cc1	nt	nt	nt	-445	nt	nt	nt	nt	nt	nt	nt
Cc1cc(C(=O)Nc2ccc(N3CCOCC3)c(Cl)c2)c(C)o1	77*	58*	-8	23	0	57*	71*	69*	88*	77*	74*

Screens from PubChem.
